Test results reported in ChEMBL document CHEMBL5576114, “Inhibition of DXR in the MEP pathway with lipophilic N-alkoxyaryl FR900098 analogs” (RSC Med Chem, 2024).
Active and inactive are the calls of the source. No cut-off for these calls is given here.

Experiments:
[1] = biological target: T1, 1-deoxy-D-xylulose 5-phosphate reductoisomerase (Mycobacterium tuberculosis) (UniProt P9WNS1); assay: Inhibition of Mycobacterium tuberculosis DXR expressed in Escherichia coli BL21 CodonPlus (DE3)-RIL cells using DOXP as substrate at 100 uM in presence of NADPH by UV-visible spectrophotometry relative to control
T1 sequence (whole entry): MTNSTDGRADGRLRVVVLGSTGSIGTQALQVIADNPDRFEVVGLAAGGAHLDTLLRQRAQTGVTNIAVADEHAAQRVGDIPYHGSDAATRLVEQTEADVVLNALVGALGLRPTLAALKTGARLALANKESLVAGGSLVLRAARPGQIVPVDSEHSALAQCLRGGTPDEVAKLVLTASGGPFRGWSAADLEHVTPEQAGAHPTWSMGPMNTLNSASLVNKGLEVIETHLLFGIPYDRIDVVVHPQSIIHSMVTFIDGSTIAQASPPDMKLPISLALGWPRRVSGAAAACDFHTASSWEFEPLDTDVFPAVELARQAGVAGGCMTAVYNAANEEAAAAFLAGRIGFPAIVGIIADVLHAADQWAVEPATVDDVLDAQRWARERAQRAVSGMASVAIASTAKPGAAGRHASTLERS
Summary of the method: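 Recombinant MtbDXR (pET101/D-TOPO in E. coli BL21 CodonPlus (DE3)-RIL, IMAC-purified) at 0.89 µM in 100 mM MES pH 6.5, 25 mM MgCl2, 150 µM NADPH, 47 µM DOXP, 37 °C. Inhibitor was tested at a single 100 µM. NADPH oxidation was followed at 340 nm, and percent remaining activity was reported. Technical duplicates.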

[2] = test system: Mycobacterium tuberculosis; assay: Antibacterial activity against Mycobacterium tuberculosis H37Rv assessed as reduction in bacterial growth incubated for 2 weeks by macroscopic plate reader analysis; assay type: functional; conditions: 336 h
Summary of the method: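 H37Rv grown in 7H9 broth with 0.08% NaCl, 0.4% glucose, 0.05% casitone and 0.05% tyloxapol, then diluted 1:500. Compounds were made as 20 mg/mL DMSO stocks and run as eleven 2-fold serial dilutions. Plates were held 2 weeks at 37 °C and MIC99 was read macroscopically. Three independent measurements.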

Plasmodium falciparum [3] = assay: Antiplasmodial activity against Plasmodium falciparum 3D7 assessed as reduction in parasite growth by measuring DNA content after 3 days by PicoGreen staining based FLUOstar omega microplate reader analysis; assay type: functional, organism-based; conditions: 3D7, 72 h
Summary of the method: (§1)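 Asynchronous cultures in 2% hematocrit, RPMI-1640 complete medium with 0.5% Albumax, under 5% O2/5% CO2/90% N2 at 37 °C. Diluted to 0.5% parasitemia, inhibitors 1.2 nM to 492.4 µM added at start. Growth read after 3 days as DNA content by PicoGreen fluorescence (485/528 nm). IC50 from 4-parameter nonlinear regression; technical duplicate, biological triplicate.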

Plasmodium falciparum [4] = assay: Antiplasmodial activity against Plasmodium falciparum E1-C12 harboring with had1 mutation assessed as reduction in parasite growth by measuring DNA content after 3 days by PicoGreen staining based FLUOstar omega microplate reader analysis; assay type: functional, organism-based; conditions: time 3.0 day
Summary of the method: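 E1-C12 (had1) parasites, asynchronous, at 2% hematocrit in RPMI-1640/0.5% Albumax with hypoxanthine, under 5% O2/5% CO2/90% N2 at 37 °C. Started at 0.5% parasitemia and dosed at 1.2 nM–492.4 µM. After 3 days, DNA was stained with PicoGreen (ex 485/em 528). IC50 came from a 4-parameter fit; technical duplicates, biological triplicates.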

[5] = Cytotoxicity against human HepG2 cells assessed as reduction in cell viability after 24 hrs by Cell Titer Glo assay; assay type: toxicity, cell-based
Summary of the method: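 HepG2 cells in DMEM with 4 mM L-glutamine and 4.5 g/L glucose, trypsinized and plated from a 4×10^5 cells/mL suspension. Compounds were tested as two-fold dilutions from 100 to 0.1 µg/mL, with a DMSO-only control, in duplicate. After 24 h at 37 °C, 5% CO2, CellTiter-Glo luminescence was read after 20 min in the dark.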

[6] = biological target: T2, 1-deoxy-D-xylulose 5-phosphate reductoisomerase (Mycobacterium tuberculosis, UniProt P9WNS1); assay: Inhibition of Mycobacterium tuberculosis DXR expressed in Escherichia coli BL21 CodonPlus (DE3)-RIL cells using DOXP as substrate in presence of NADPH by UV-visible spectrophotometry
T2 sequence (P9WNS1 whole entry): T1 sequence (whole entry)

[7] = biological target: T3, 1-deoxy-D-xylulose 5-phosphate reductoisomerase, apicoplastic (Plasmodium falciparum (isolate 3D7), UniProt Q8IKG4); assay: Inhibition of Plasmodium falciparum DXR expressed in Escherichia coli BL21 CodonPlus (DE3)-RIL cells using DOXP as substrate in presence of NADPH by UV-visible spectrophotometry
T3 sequence (Q8IKG4 whole entry): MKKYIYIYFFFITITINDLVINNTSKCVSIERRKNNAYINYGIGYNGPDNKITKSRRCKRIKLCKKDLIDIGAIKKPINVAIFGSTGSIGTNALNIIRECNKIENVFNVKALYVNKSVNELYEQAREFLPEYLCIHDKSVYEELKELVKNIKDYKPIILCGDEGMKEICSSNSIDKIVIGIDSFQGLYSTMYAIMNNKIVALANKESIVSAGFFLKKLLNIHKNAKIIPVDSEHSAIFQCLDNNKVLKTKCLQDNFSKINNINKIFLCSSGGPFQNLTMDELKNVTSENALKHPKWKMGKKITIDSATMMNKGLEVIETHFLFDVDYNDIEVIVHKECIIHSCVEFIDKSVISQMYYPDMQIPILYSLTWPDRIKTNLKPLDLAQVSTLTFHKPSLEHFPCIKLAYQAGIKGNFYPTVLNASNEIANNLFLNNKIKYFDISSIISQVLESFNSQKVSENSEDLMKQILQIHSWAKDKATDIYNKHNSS

[8] = biological target: T4, 1-deoxy-D-xylulose 5-phosphate reductoisomerase, apicoplastic (Plasmodium falciparum (isolate 3D7)) (UniProt Q8IKG4); assay: Inhibition of Plasmodium falciparum DXR expressed in Escherichia coli BL21 CodonPlus (DE3)-RIL cells using DOXP as substrate at 100 uM in presence of NADPH by UV-visible spectrophotometry relative to control
T4 sequence (whole entry): T3 sequence (Q8IKG4 whole entry)
Summary of the method: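 PfDXR single-point test at 100 µM inhibitor. Conditions: 0.86 µM IMAC-purified enzyme, 100 mM Tris pH 7.8, 25 mM MgCl2, 150 µM NADPH, 37 °C. Reaction was started with 144 µM DOXP, and NADPH oxidation was monitored at 340 nm. Percent remaining activity was reported; technical duplicates.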

Plasmodium falciparum [9] = assay: Antiplasmodial activity against Plasmodium falciparum E1-C12 harboring with had1 mutation assessed as reduction in parasite growth by measuring DNA content after 3 days in presence of IPP by PicoGreen staining based FLUOstar omega microplate reader analysis; assay type: functional, organism-based; conditions: time 3.0 day
Summary of the method: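 IPP rescue in had1 E1-C12 parasites: 125 µM IPP was present for the whole assay. Cultures at 2% hematocrit in Albumax-supplemented RPMI, 5% O2/5% CO2, 37 °C, started at 0.5% parasitemia. Inhibitors were dosed at 1.2 nM–492.4 µM, and growth was read after 3 days by PicoGreen fluorescence. 4-parameter fit; duplicate wells, biological triplicates.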

Plasmodium falciparum [10] = assay: Antiplasmodial activity against Plasmodium falciparum; assay type: functional, organism-based; summary of the method: as §1
[11] = test system: Mycobacterium tuberculosis; assay: Antibacterial activity against Mycobacterium tuberculosis H37Rv assessed as reduction in bacterial growth; assay type: functional
[12] = biological target: T3, 1-deoxy-D-xylulose 5-phosphate reductoisomerase, apicoplastic; assay: Inhibition of Plasmodium falciparum DXR
[13] = biological target: T2, 1-deoxy-D-xylulose 5-phosphate reductoisomerase; assay: Inhibition of Mycobacterium tuberculosis DXR using DXP as substrate preincubated for 10 mins followed by NADPH addition and measured after 5 mins by spectrophotometric assay

CC(=O)N(CCC(c1ccc(Cl)c(Cl)c1)P(=O)(O)O)OC(C)c1ccc(F)cc1 (stereo not drawn)
inhibition [1]: > 90% | MIC [2]: > 200 µM | IC50 (Plasmodium falciparum [3]): 2420 nM | Activity (Plasmodium falciparum [4]): Active | IC50 at 24 h [5]: > 200000 nM | IC50 [6]: 4780 nM | IC50 [7]: 470 nM | inhibition [8]: > 90% | Activity (Plasmodium falciparum [9]): inactive

O=CN(O)CCCP(=O)(O)O [FOSMIDOMYCIN]
IC50 (Plasmodium falciparum [10]): 1020 nM | MIC [11]: > 500 µg/mL

COc1ccc(C(C)ON(CCC(c2ccc(Cl)c(Cl)c2)P(=O)(O)O)C(C)=O)cc1 (stereo not drawn)
inhibition [1]: > 90% | MIC [2]: > 98 µM | IC50 (Plasmodium falciparum [3]): 300 nM | Activity (Plasmodium falciparum [4]): Active | IC50 at 24 h [5]: > 200000 nM | IC50 [6]: 780 nM | IC50 [7]: 110 nM | inhibition [8]: > 90% | Activity (Plasmodium falciparum [9]): inactive

CC(=O)N(O)CCCP(=O)(O)O [FR-900098]
IC50 [12]: 22 nM | IC50 [13]: 2910 nM | MIC [11]: > 500 µg/mL
